Assay results: PubChem BioAssay AID624060 (Southern Research Specialized Biocontainment Screening …, 2012)

System: UPEC UTI89 capsule, orcinol assay OD572
Assay: bacterial K capsule biogenesis inhibition, UTI89 – orcinol colorimetric, OD572, set 2, orthogonal assay for bacterial capsule biogenesis inhibitors, confirmation (AID 624060)
Conditions: at 100 µM; hits give low values
Method in brief: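 Test system: Uropathogenic Escherichia coli strain UTI89 with ΔkpsM export-deficient mutant | Doses: One dose, 100 µM | Schedule: Hydrolysis 1 h, 80 °C | Measured by: Orcinol colorimetry of hydrolysed, purified capsular polysaccharide, absorbance 572 nm | Control set: ΔkpsM capsule-export-deficient strain as low-capsule reference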

CCOc1ccc(-c2cc(NC(=O)c3c(F)cccc3F)c(C(=O)O)s2)cc1
capsule formation: 21%
